Measured values: ChEMBL document CHEMBL4385592, “4-Imidazo[2,1-b]thiazole-1,4-DHPs and neuroprotection: preliminary study in hits searching” (Eur J Med Chem, 2019)
pEC50: −log10 of the molar value.

Key:
[1] = target: T1, Voltage-gated L-type calcium channel (Homo sapiens, UniProt Q13936+Q13698+Q01668+O60840); test: Inhibition of voltage-dependent L-type calcium channel in human SH-SY5Y cells assessed as protection against glutamate-induced excitotoxicity by measuring recovery of cell viability at 1 uM measured after 24 hrs by alamar blue-based fluorescence method relative to control
[2] = target: T1, Voltage-gated L-type calcium channel; test: (§1) Inhibition of voltage-dependent L-type calcium channel in human U373MG cells assessed as protection against oxygen glucose deprivation/reperfusion-induced injury by measuring recovery of cell viability at 1 uM administered at onset of reperfusion period measured after 16 hrs by alamar blue assay relative to control; format: cell-based
In short: (§2)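 U-373 MG astrocytoma cells seeded at 30000 cells/ml and grown 24 or 48 h (37 °C/5% CO2). OGD: 24 h at 37 °C in glucose-free DMEM pre-bubbled with 95% N2/5% CO2, in a sealed nitrogen-flushed chamber. Then 16 h reperfusion in normal medium; compounds added at reperfusion, diluted from DMSO stock (DMSO ≤0.1%). Viability by alamarBlue, 4 h at 37 °C, fluorescence ex 530–560/em 590 nm. Expressed as % recovery from injury, mean ± S.E. of ≥3 experiments in sixuplicate.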

[3] = target: T1, Voltage-gated L-type calcium channel; test: as §1, with “at 20” for “at 1”; format: cell-based; in short: as §2
[4] = target: T1, Voltage-gated L-type calcium channel; test: Inhibition of voltage-dependent L-type calcium channel in human SH-SY5Y cells assessed as protection against glutamate-induced excitotoxicity by measuring recovery of cell viability at 20 uM measured after 24 hrs by alamar blue-based fluorescence method relative to control
[5] = target: T2, Voltage-gated L-type calcium channel (Rattus norvegicus, UniProt P22002+Q02485+P27732); test: as §1, with “Wistar rat brain slices” for “human U373MG cells”, “edema formation” for “cell viability”, “20” for “1”, “90 mins” for “16 hrs by alamar blue assay”; parameters: scale not given: the % may be the effect or the level left; details: 1.5 h
Left cardiac atrium [6] = test: Negative inotropic activity in guinea pig left atrium assessed as decrease in developed tension at 0.001 to 100 uM relative to control; format: ADME, tissue-based; details: Cavia porcellus
[7] = Selectivity ratio of EC50 for negative chronotropic activity in guinea pig spontaneously beating right atrium to EC50 for negative inotropic activity in guinea pig left atrium; format: ADME, tissue-based, Cavia porcellus
Right cardiac atrium [8] = test: Negative chronotropic activity in guinea pig spontaneously beating right atrium assessed as decrease in atrial rate at 10^-5 M relative to control; format: ADME, tissue-based, Cavia porcellus; parameters: scale not given: the % may be the effect or the level left; details: 10 µM
[9] = target: T2, Voltage-gated L-type calcium channel; test: as §1, with “Wistar rat brain slices” for “human U373MG cells”, “LDH release” for “cell viability”, “20” for “1”, “90 mins” for “16 hrs”, “spectrophotometric” for “alamar blue”; parameters: scale not given: the % may be the effect or the level left; details: 1.5 h
Right cardiac atrium [10] = test: Negative chronotropic activity in guinea pig spontaneously beating right atrium assessed as decrease in atrial rate; format: tissue-based; details: Cavia porcellus
Left cardiac atrium [11] = test: Negative inotropic activity in guinea pig left atrium assessed as decrease in developed tension at 5 x 10^-6 M relative to control; format: ADME, tissue-based, Cavia porcellus; parameters: scale not given: the % may be the effect or the level left; details: 5 µM
Aorta [12] = test: Inhibition of calcium-induced contraction in K+-depolarized guinea pig aortic strips at 10^-4 M relative to control; format: tissue-based; details: Cavia porcellus
Right cardiac atrium [13] = test: Negative inotropic activity in guinea pig right atrium assessed as decrease in developed tension at 10^-5 M relative to control; format: ADME, tissue-based, Cavia porcellus; parameters: scale not given: the % may be the effect or the level left; details: 10 µM
Left cardiac atrium [14] = test: Negative inotropic activity in guinea pig left atrium assessed as decrease in developed tension at 5 x 10^-7 M relative to control; format: ADME, tissue-based, Cavia porcellus; parameters: scale not given: the % may be the effect or the level left; details: 0.5 µM
[15] = tested on: Left cardiac atrium (Cavia porcellus); test: Negative inotropic activity in guinea pig left atrium assessed as decrease in developed tension
Left cardiac atrium [16] = test: Negative inotropic activity in guinea pig left atrium assessed as decrease in developed tension at 10^-6 M relative to control; format: ADME, tissue-based, Cavia porcellus; parameters: scale not given: the % may be the effect or the level left; details: 1 µM
Left cardiac atrium [17] = test: Negative inotropic activity in guinea pig left atrium assessed as decrease in developed tension at 5 x 10^-5 M relative to control; format: ADME, tissue-based, Cavia porcellus; parameters: scale not given: the % may be the effect or the level left; details: 50 µM
Aorta [18] = test: Inhibition of calcium-induced contraction in K+-depolarized guinea pig aortic strips at 5 x 10^-5 M relative to control; format: tissue-based; details: Cavia porcellus
Left cardiac atrium [19] = test: Negative inotropic activity in guinea pig left atrium assessed as decrease in developed tension at 10^-5 M relative to control; parameters: scale not given: the % may be the effect or the level left; details: 10 µM
Left cardiac atrium [20] = test: Negative inotropic activity in guinea pig left atrium assessed as decrease in developed tension at 10^-4 M relative to control; format: ADME, tissue-based, Cavia porcellus; parameters: scale not given: the % may be the effect or the level left; details: 100 µM
Right cardiac atrium [21] = test: Negative chronotropic activity in guinea pig spontaneously beating right atrium assessed as decrease in atrial rate at 5 x 10^-5 M relative to control; format: tissue-based, Cavia porcellus; parameters: scale not given: the % may be the effect or the level left; details: 50 µM

Row | SMILES | pEC50 (Left cardiac atrium [6]) | Activity (Right cardiac atrium [8]) [%] | pEC50 (Right cardiac atrium [10]) | Activity [1] [%] | Activity [2] [%] | Activity [3] [%] | Activity [4] [%] | Activity [5] [%] | Activity [9] [%] | inhibition at 100 µM (Aorta [12]) [%] | further results
1 | COC(=O)C1=C(C)NC(C)=C(C(=O)OC)C1c1c(-c2cc(OC)c([N+](=O)[O-])cc2OC)nc2sccn12 | – | – | – | 31.5 | < 5 | < 5 | 46.3 | – | – | – | –
2 | COC(=O)C1=C(C)NC(C)=C(C(=O)OC)C1c1c(-c2ccccc2OC)nc2sccn12 | – | – | – | < 5 | < 5 | < 5 | < 5 | – | – | – | –
3 | CCOC(=O)C1=C(C)NC(C)=C(C(=O)OCC)C1c1c(-c2ccc(F)cc2)nc2sc(Cl)cn12 | 7.31 | 83 | 5.76 | 44.9 | 32.6 | 33.7 | 47.5 | < 5 | 61.9 | 3 | Ratio EC50 [7]: 25 to 56; Activity (Left cardiac atrium [16]): 62%
4 | CCOC(=O)C1=C(C)NC(C)=C(C(=O)OCC)C1c1c(-c2cc(OC)ccc2OC)nc2sc(C)cn12 | 6.60 | 78 | 5.32 | < 5 | < 5 | < 5 | < 5 | – | – | 43 | Activity (Left cardiac atrium [19]): 89%; Ratio EC50 [7]: 20
5 | CCOC(=O)C1=C(C)NC(C)=C(C(=O)OCC)C1c1c(-c2ccc(OC)c(OC)c2)nc2sc(Br)cn12 | – | 90 | 6.51 | 18.2 | 9 | 55.1 | 33.4 | 89.1 | 57.8 | – | inhibition at 50 µM (Aorta [18]): 5%; Activity (Left cardiac atrium [11]): 39%
6 | CCOC(=O)C1=C(C)NC(C)=C(C(=O)OCC)C1c1c(-c2cc(OC)ccc2OC)nc2sccn12 | – | – | – | 42.8 | 36.6 | 65.7 | 67.4 | 75.8 | 87 | – | –
7 | COC(=O)C1=C(C)NC(C)=C(C(=O)OC)C1c1c(-c2c(OC)ccc(OC)c2[N+](=O)[O-])nc2sc(Cl)cn12 | – | – | – | 13.1 | < 5 | < 5 | 36.8 | – | – | – | –
8 | COC(=O)C1=C(C)NC(C)=C(C(=O)OC)C1c1c(-c2ccc(OC(F)(F)F)cc2)nc2sccn12 | – | – | – | 37.4 | 52.3 | 54.2 | 37.7 | 93.8 | 93.8 | – | –
9 | COC(=O)C1=C(C)NC(C)=C(C(=O)OC)C1c1c(C(F)(F)F)nc2sc(C)cn12 | – | – | – | 35.4 | < 5 | < 5 | 44.1 | 63.7 | 100.3 | – | –
10 | COC(=O)C1=C(C)NC(C)=C(C(=O)OC)C1c1c(-c2ccc(C(F)(F)F)cc2)nc2sccn12 | – | – | – | 17.5 | < 5 | < 5 | 36.6 | – | – | – | –
11 | COC(=O)C1=C(C)NC(C)=C(C(=O)OC)C1c1c(-c2cccc(OC)c2)nc2sccn12 | – | – | – | < 5 | < 5 | < 5 | < 5 | – | – | – | –
12 | COC(=O)C1=C(C)NC(C)=C(C(=O)OC)C1c1c(C(F)(F)F)nc2sccn12 | – | – | – | 44.1 | 73 | 86.7 | 84.5 | 105.4 | 79.2 | – | –
13 | CCOC(=O)C1=C(C)NC(C)=C(C(=O)OCC)C1c1c(-c2c(F)cccc2F)nc2sccn12 | – | 35 | – | 19.5 | < 5 | < 5 | 27.7 | – | – | 28 | Activity (Left cardiac atrium [16]): 33%
14 | COC(=O)C1=C(C)NC(C)=C(C(=O)OC)C1c1c(-c2ccccc2)nc2scc(C)n12 | – | – | – | 85.1 | < 5 | < 5 | 130 | 82.5 | 100.65 | – | –
15 | COC(=O)C1=C(C)NC(C)=C(C(=O)OC)C1c1c(-c2cc(OC)ccc2OC)nc2sccn12 | – | – | – | 51.9 | 82.9 | 96.7 | 99 | 77.6 | 83.9 | – | –
16 | COC(=O)C1=C(C)NC(C)=C(C(=O)OC)C1c1c(-c2cc(OC)ccc2OC)nc2sc(Cl)cn12 | – | – | – | 42 | 78.8 | 99.6 | 108.4 | 91.8 | 81.3 | – | –

Second part, led by results:

Row | pEC50 (Left cardiac atrium [6]) | Activity (Right cardiac atrium [8]) [%] | pEC50 (Right cardiac atrium [10]) | SMILES | Activity [1] [%] | Activity [2] [%] | Activity [3] [%] | Activity [4] [%] | Activity [5] [%] | Activity [9] [%] | inhibition at 100 µM (Aorta [12]) [%] | further results
17 | 6.72 | 50 | 5.07 | CCOC(=O)C1=C(C)NC(C)=C(C(=O)OCC)C1c1c(-c2ccc(Cl)c([N+](=O)[O-])c2)nc2sc(C)cn12 | < 5 | < 5 | < 5 | < 5 | < 5 | < 5 | 24 | Ratio EC50 [7]: 25 to 56; Activity (Left cardiac atrium [11]): 64%
18 | 7.60 | 92 | 5.62 | C=CCOC(=O)C1=C(C)NC(C)=C(C(=O)OCC=C)C1c1c(-c2cc(OC)c([N+](=O)[O-])cc2OC)nc2sccn12 | 40.6 | < 5 | < 5 | 52.3 | 82 | 51.2 | 15 | Ratio EC50 [7]: 95; Activity (Left cardiac atrium [11]): 96%
19 | 7.48 | 40 | – | CCOC(=O)C1=C(C)NC(C)=C(C(=O)OCC)C1c1c(-c2cc([N+](=O)[O-])c(Cl)cc2Cl)nc2sc(CC)cn12 | 14.7 | 21.2 | 26.7 | 41.6 | < 5 | 18 | 15 | Activity (Right cardiac atrium [13]): 58%; Activity (Left cardiac atrium [14]): 67%; pEC50 [15]: 5.83
20 | 5.29 | 86 | 6.01 | CCOC(=O)C1=C(C)NC(C)=C(C(=O)OCC)C1c1c(-c2ccccc2F)nc2sccn12 | 53.2 | < 5 | 36.8 | 62.2 | – | – | – | Activity (Left cardiac atrium [17]): 55%; inhibition at 50 µM (Aorta [18]): 17%
21 | 5.46 | – | 5.76 | CCOC(=O)C1=C(C)NC(C)=C(C(=O)OCC)C1c1c(-c2ccc(Cl)cc2)nc2sc(Cl)cn12 | 25.1 | < 5 | < 5 | 47.1 | – | – | 45 | Activity (Left cardiac atrium [20]): 73%; Activity (Right cardiac atrium [21]): 94%
22 | – | 25 | – | CCOC(=O)C1=C(C)NC(C)=C(C(=O)OCC)C1c1c(-c2ccc(F)cc2)nc2sc(Br)cn12 | < 5 | < 5 | < 5 | < 5 | – | – | – | Activity (Left cardiac atrium [17]): 37%; inhibition at 50 µM (Aorta [18]): 7%
23 | – | – | 7.64 | CCOC(=O)C1=C(C)NC(C)=C(C(=O)OCC)C1c1c(-c2ccc(F)cc2)nc2sc(C)cn12 | 28.9 | 9.1 | 13.2 | 43.1 | – | – | 12 | Activity (Right cardiac atrium [21]): 86%; Activity (Left cardiac atrium [16]): 37%
24 | 7.60 | 80 | 6.19 | CCOC(=O)C1=C(C)NC(C)=C(C(=O)OCC)C1c1c(-c2cc(OC)cc(OC)c2)nc2sc(Br)cn12 | 17.4 | < 5 | 29.6 | 42.4 | < 5 | 14.5 | – | Ratio EC50 [7]: < 10; inhibition at 50 µM (Aorta [18]): 7%; Activity (Left cardiac atrium [16]): 93%
